How the values were obtained:
[1] = test system: patients with relapsed extensive-stage SCLC; assay: Safety and tolerability; type: in vivo, human; settings: part B SCLC cohort
In short: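 Oral adavosertib 200 mg once daily on days 1–3 and 8–10 of a 21-day cycle, plus continuous oral olaparib 200 mg twice daily. AEs were graded by CTCAE v4.03 and assessed by physical examination, vital signs (blood pressure, pulse, body temperature) and laboratory parameters, from enrollment through post-treatment follow-up. Safety data were summarized descriptively.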

cell kill activity = settings: preclinically determined; no reference given; cited from earlier work
[2] = test system: patients with refractory solid tumors; assay: Safety and tolerability; type: in vivo, human; settings: for Patients with AEs causally related to adavosertib: 12 patients
In short: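 Open-label, multicenter escalation: oral adavosertib 175 mg twice daily on a 3-days-on/4-days-off schedule, plus continuous oral olaparib 200 mg twice daily, in 21-day cycles. DLTs were recorded in cycle 1, a window extendable up to 2 weeks after drug-related delays; DLT-evaluable patients received >75% of planned doses. AEs were graded by CTCAE v4.03 via examination, vital signs and laboratory tests.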

[3] = test system: PARP inhibitor-resistant ovarian cancer; settings: adavosertib monotherapy arm; cited from earlier work
[4] = Plasma pharmacokinetics of adavosertib and olaparib, part A; type: in vivo, human
[5] = in combination with olaparib, cohort 4.2
[6] = in combination with olaparib, cohort 7.4
[7] = with adavosertib 175 mg bid vs olaparib alone

Compound: C=CCn1c(=O)c2cnc(Nc3ccc(N4CCN(C)CC4)cc3)nc2n1-c1cccc(C(C)(C)O)n1 [adavosertib]
- AEs leading to dose reductions of adavosertib [1]: one
- AEs leading to interruptions of adavosertib [1]: three
- Target adavosertib plasma concentration range for cell kill activity (cell kill activity): 0.5 to 1 µM
- Patients with an AE leading to dose reduction of adavosertib ([2]; cohort 4.2, five patients): 35.7%
- Patients with an AE leading to dose interruption of adavosertib ([2]; cohort 4.2, seven patients): 50.0%
- Patients with an AE leading to dose interruption of adavosertib ([2]; cohort 7.4, five patients): 38.5%
- Patients with an AE leading to dose reduction of adavosertib ([2]; cohort 7.4, three patients): 23.1%
- MTD for adavosertib bid ([2]; days 1–3, 8–10/21-day cycle, plus continuous olaparib 200 mg bid (cohort 4.2)): 175 mg
- Anemia causally related to adavosertib [2, 5]: 35.7%
- Decreased appetite causally related to adavosertib [2, 5]: 50.0%
- Diarrhea causally related to adavosertib [2, 5]: 50.0%
- Fatigue causally related to adavosertib [2, 5]: 64.3%
- Nausea causally related to adavosertib [2, 5]: 50.0%
- Patients with AEs causally related to adavosertib [2, 5]: 85.7%
- Patients with serious AEs causally related to adavosertib ([2]; in combination with olaparib, cohort 4.2, three patients): 21.4%
- Anemia causally related to adavosertib [2, 6]: 38.5%
- Decreased appetite causally related to adavosertib [2, 6]: 30.8%
- Diarrhea causally related to adavosertib [2, 6]: 38.5%
- Fatigue causally related to adavosertib [2, 6]: 15.4%
- Nausea causally related to adavosertib [2, 6]: 23.1%
- Patients with AEs causally related to adavosertib [2, 6]: 92.3%
- Patients with serious AEs causally related to adavosertib ([2]; in combination with olaparib, cohort 7.4, one patient (dizziness)): 7.7%
- Patients with CTCAE grade ≥ 3 events causally related to adavosertib ([2]; in combination with olaparib, part A overall, 52 patients): 43.7%
- AEs with an outcome of death considered causally related to adavosertib ([2]; part A overall, sepsis, not a result of a DLT): one
- Clinical benefit rate [3]: 63%

Compound: O=C(c1cc(Cc2n[nH]c(=O)c3ccccc23)ccc1F)N1CCN(C(=O)C2CC2)CC1 [olaparib, reference compound]
- Ratio of olaparib plus adavosertib to olaparib alone for AUC0–10 and/or Cmax ([4]; in some patients (high outliers)): exceeded 2
- Difference between exposure to olaparib in the presence of adavosertib and to olaparib alone ([4]; part A): no statistically significant difference
- Olaparib Cmin,ss compared with the IC95 in preclinical studies ([4]; part A, Supplementary Fig. 3): comparable
- Increase in olaparib AUC0–10 [4, 7]: 33%
- Increase in olaparib Cmax [4, 7]: 18%
- AEs leading to interruptions of olaparib [1]: five
- Patients with an AE leading to dose interruption of olaparib ([2]; cohort 4.2, nine patients): 64.3%
- Patients with an AE leading to dose reduction of olaparib ([2]; cohort 4.2, three patients): 21.4%
- Patients with an AE leading to dose interruption of olaparib ([2]; cohort 7.4, eight patients): 61.5%
- Patients with an AE leading to dose reduction of olaparib ([2]; cohort 7.4, three patients): 23.1%

Source: PMC11557630 (Targeted Oncology, 2024)
